The source made the active and inactive calls. The rule behind the calls is not given here.

For two molecules, inhibition, Activity and AUC(0-inf) results are on record in ChEMBL document CHEMBL4406821, “Novel dual inhibitors targeting CDK4 and VEGFR2 synergistically suppressed cancer progression and angiogenesis” (Eur J Med Chem, 2019).

Series [1] has as its target Protein kinase C eta type (Homo sapiens) (UniProt P24723). Put plainly: Inhibition of recombinant human full length PKCeta (2 to end residues) at 1 uM using ERMRPRKRQGSVRRRV as substrate incubated for 40 mins in presence of [gamma-33P]-ATP by scintillation counting method relative to control.
In series [2] the target is PAS domain-containing serine/threonine-protein kinase (Homo sapiens) (UniProt Q96RG2). Description: Inhibition of recombinant human PASK (995 to end residues) at 1 uM using KKLNRTLSFAEPG as substrate incubated for 40 mins in presence of [gamma-33P]-ATP by scintillation counting method relative to control.
The subject of series [3] is PI3-kinase p110-alpha/p85-alpha (Homo sapiens), P27986+P42336 [E542K]. Put plainly: Inhibition of recombinant human full length PI3K p110alpha/p85alpha E542K mutant at 1 uM using phosphatidylinositol 4,5-bisphosphate as substrate incubated for 40 mins in presence of [gamma-33P]-ATP by scintillation counting method relative to control. It is filed as protein-complex assay.

In series [4] the target is Dual specificity mitogen-activated protein kinase kinase 2 (Homo sapiens) (UniProt P36507). Description: Inhibition of recombinant human full length MEK2 at 1 uM using MBP as substrate incubated for 40 mins in presence of [gamma-33P]-ATP by scintillation counting method relative to control.
The subject of the next series is T47D. Put plainly: Induction of cell cycle arrest in human T47D cells assessed as decrease in cell accumulation in S phase at 20 to 40 nM incubated for 36 hrs by propidium iodide staining based flow cytometry. It is filed as functional. An outline of the steps:
(§1)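 Cells were treated with graded concentrations for 36 h, then fixed overnight in 70% ice-cold ethanol at 4°C and resuspended in PBS. Staining used 50 µg/ml PI plus 5 µg/ml RNase at 37°C for 30 min. DNA content was analysed by FACS to give G0/G1, S and G2/M fractions.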
A general note: Flow cytometry measures light scatter and fluorescence of single cells or particles in a stream.

The target of series [5] is Tyrosine-protein kinase Tec (Homo sapiens) (UniProt P42680). Description: Inhibition of activated recombinant human TEC (174 to end residues) at 1 uM using EFPIYDFLPAKKK as substrate incubated for 40 mins in presence of [gamma-33P]-ATP by scintillation counting method relative to control.
Tyrosine-protein kinase Tec (Homo sapiens), sequence (P42680 whole entry, the tested form may be a part): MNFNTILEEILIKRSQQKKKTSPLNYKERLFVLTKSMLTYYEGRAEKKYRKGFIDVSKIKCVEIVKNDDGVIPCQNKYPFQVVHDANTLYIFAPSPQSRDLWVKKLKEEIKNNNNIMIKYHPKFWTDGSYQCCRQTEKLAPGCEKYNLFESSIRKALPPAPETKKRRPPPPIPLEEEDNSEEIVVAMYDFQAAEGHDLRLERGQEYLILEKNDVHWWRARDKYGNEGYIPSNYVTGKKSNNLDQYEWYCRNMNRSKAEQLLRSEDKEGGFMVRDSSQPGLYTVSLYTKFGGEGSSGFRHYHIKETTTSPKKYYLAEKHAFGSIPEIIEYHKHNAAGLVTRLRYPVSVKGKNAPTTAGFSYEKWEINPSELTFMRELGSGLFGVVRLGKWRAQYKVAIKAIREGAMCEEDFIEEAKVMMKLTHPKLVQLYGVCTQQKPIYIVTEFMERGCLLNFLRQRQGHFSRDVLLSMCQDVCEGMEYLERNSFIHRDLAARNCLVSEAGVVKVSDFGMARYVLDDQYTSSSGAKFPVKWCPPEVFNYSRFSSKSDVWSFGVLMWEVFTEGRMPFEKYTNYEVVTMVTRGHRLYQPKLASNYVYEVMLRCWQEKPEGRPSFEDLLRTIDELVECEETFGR
Series [6] addresses Serine/threonine-protein kinase SIK3 (Homo sapiens) (UniProt Q9Y2K2). Put plainly: Inhibition of recombinant human SIK3 (1 to 307 residues) at 1 uM using KKKVSRSGLYRSPSMPENLNRPR as substrate incubated for 40 mins in presence of [gamma-33P]-ATP by scintillation counting method relative to control.
The target in series [7] is Tyrosine-protein kinase Yes (Homo sapiens) (UniProt P07947). Put plainly: Inhibition of recombinant human full length YES at 1 uM using poly(Glu, Tyr) 4:1 as substrate incubated for 40 mins in presence of [gamma-33P]-ATP by scintillation counting method relative to control.
Tyrosine-protein kinase Yes (Homo sapiens), sequence (P07947 2-543 limits assumed): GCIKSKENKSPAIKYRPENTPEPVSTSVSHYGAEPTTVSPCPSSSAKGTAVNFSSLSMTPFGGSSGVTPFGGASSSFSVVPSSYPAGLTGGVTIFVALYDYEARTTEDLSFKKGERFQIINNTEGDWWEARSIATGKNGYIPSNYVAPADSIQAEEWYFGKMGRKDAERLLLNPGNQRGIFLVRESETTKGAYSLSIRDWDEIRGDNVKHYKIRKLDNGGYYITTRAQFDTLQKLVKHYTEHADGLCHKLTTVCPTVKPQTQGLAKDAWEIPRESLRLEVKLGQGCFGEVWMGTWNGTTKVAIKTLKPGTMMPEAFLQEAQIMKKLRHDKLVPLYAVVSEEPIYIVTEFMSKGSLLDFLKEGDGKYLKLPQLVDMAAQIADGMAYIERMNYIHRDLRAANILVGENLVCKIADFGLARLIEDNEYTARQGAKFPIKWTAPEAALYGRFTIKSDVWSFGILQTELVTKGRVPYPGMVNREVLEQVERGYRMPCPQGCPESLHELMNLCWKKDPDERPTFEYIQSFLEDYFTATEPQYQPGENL
Series [8] deals with Myosin-IIIb (Homo sapiens) (UniProt Q8WXR4). Put plainly: Inhibition of recombinant human MYO3B (1 to 326 residues) at 1 uM using RLGRDKYKTLRQIRQ as substrate incubated for 40 mins in presence of [gamma-33P]-ATP by scintillation counting method relative to control.
Myosin-IIIb (Homo sapiens), sequence (Q8WXR4 whole entry, the tested form may be a part): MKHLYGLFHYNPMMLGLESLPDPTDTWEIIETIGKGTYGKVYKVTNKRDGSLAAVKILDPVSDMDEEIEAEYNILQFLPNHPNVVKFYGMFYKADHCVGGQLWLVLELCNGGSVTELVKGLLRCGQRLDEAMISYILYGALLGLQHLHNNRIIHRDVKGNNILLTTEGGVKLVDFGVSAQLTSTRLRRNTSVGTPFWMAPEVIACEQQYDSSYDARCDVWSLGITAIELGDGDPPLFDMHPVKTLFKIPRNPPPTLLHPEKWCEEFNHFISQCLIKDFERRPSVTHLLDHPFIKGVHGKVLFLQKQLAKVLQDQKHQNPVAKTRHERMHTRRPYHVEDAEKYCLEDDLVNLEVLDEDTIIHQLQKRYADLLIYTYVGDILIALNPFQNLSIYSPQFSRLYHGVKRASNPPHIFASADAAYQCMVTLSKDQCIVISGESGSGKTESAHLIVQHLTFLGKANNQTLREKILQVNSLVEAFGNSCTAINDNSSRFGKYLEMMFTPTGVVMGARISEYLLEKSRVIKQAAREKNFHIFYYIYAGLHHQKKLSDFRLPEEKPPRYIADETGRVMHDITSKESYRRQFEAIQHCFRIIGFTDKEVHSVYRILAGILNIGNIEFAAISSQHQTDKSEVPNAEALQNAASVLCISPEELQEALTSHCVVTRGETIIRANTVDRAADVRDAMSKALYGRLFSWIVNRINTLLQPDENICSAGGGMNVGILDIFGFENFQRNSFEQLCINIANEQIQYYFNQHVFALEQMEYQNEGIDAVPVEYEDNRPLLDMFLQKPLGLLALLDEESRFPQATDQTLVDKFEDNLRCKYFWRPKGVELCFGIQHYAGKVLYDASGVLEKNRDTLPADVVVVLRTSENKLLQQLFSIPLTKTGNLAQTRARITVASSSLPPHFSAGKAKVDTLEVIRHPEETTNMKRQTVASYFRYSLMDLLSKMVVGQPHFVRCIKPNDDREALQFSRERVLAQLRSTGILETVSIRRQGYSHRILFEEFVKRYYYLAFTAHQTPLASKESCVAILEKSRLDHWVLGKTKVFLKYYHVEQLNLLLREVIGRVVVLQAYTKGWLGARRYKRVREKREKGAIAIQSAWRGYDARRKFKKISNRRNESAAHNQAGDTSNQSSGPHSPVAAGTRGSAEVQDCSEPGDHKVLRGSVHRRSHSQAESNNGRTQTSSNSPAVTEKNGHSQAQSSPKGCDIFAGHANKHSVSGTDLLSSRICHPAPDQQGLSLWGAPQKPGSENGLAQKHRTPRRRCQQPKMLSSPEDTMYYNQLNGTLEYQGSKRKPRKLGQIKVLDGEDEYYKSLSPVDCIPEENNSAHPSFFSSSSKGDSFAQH
Series [9] concerns the target Serine/threonine-protein kinase ATR (Homo sapiens) (UniProt Q13535). Put plainly: Inhibition of recombinant human full length ATR at 1 uM using GST-cMyc-p53 as substrate incubated for 40 mins in presence of [gamma-33P]-ATP by scintillation counting method relative to control. A digest of the protocol: (§2)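 Tested at a single 1 uM in an outsourced commercial kinase-profiling panel, read as percent inhibition. Each value is the mean of two independent experiments.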

The subject of series [10] is Angiopoietin-1 receptor (Homo sapiens), Q02763 [R849W]. Put plainly: Inhibition of recombinant human TIE2 R849W mutant (771 to end residues) at 1 uM using EFPIYDFLPAKKK as substrate incubated for 40 mins in presence of [gamma-33P]-ATP by scintillation counting method relative to control.
Series [11] concerns the target G protein-coupled receptor kinase 3 (Homo sapiens) (UniProt P35626). Description: Inhibition of recombinant human full length GRK3 at 1 uM using casein as substrate incubated for 40 mins in presence of [gamma-33P]-ATP by scintillation counting method relative to control.
In series [12] the target is Serine/threonine-protein kinase D1 (Homo sapiens) (UniProt Q15139). Put plainly: Inhibition of recombinant human full length PKCmu at 1 uM using KKLNRTLSVA as substrate incubated for 40 mins in presence of [gamma-33P]-ATP by scintillation counting method relative to control.
Series [13] deals with Testis-specific serine/threonine-protein kinase 3 (Homo sapiens) (UniProt Q96PN8). Put plainly: Inhibition of recombinant human full length TSSK3 at 1 uM using AMARAASAAALARRR as substrate incubated for 40 mins in presence of [gamma-33P]-ATP by scintillation counting method relative to control. A digest of the protocol:
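Single-point inhibition at 1 uM measured in a commercial kinase profiling panel (KinaseProfiler); each value is the mean of two independent experiments.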

Series [14] deals with Hepatocyte growth factor receptor (Homo sapiens), P08581 [D1246H]. Put plainly: Inhibition of recombinant human Met D1246H mutant (974 to end residues) at 1 uM using KKKGQEEEYVFIE as substrate incubated for 40 mins in presence of [gamma-33P]-ATP by scintillation counting method relative to control.
Series [15] in a line: AUC (0 to infinity) in Sprague-Dawley rat at 10 mg/kg, iv by HPLC-MS analysis. Particulars: in vivo. On the set-up: dose 10 mg/kg, route intravenous, time infinity. In kind it is ADME, organism-based. An outline of the steps:
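Rats fitted with jugular vein catheters for serial blood sampling. Compound dissolved in saline with 5% (v/v) DMSO and given as a single 10 mg/kg dose iv or po after an overnight fast, n = 5 per group. Plasma isolated at once and measured by HPLC with tandem MS detection. Parameters derived by noncompartmental fitting.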

Series [16] addresses G protein-coupled receptor kinase 5 (Homo sapiens) (UniProt P34947). Put plainly: Inhibition of recombinant human full length GRK5 at 1 uM using casein as substrate incubated for 40 mins in presence of [gamma-33P]-ATP by scintillation counting method relative to control. An outline of the steps: as §2
For series [17], the target named is Serine/threonine-protein kinase PRP4 homolog (Homo sapiens) (UniProt Q13523). Description: Inhibition of recombinant human PRP4 (663 to end residues) at 1 uM using casein as substrate incubated for 40 mins in presence of [gamma-33P]-ATP by scintillation counting method relative to control.
The target in series [18] is Ephrin type-A receptor 1 (Homo sapiens) (UniProt P21709). Description: Inhibition of recombinant human EPhA1 (568 to end residues) at 1 uM using KKKSPGEYVNIEFG as substrate incubated for 40 mins in presence of [gamma-33P]-ATP by scintillation counting method relative to control.
Ephrin type-A receptor 1 (Homo sapiens), sequence (P21709 whole entry): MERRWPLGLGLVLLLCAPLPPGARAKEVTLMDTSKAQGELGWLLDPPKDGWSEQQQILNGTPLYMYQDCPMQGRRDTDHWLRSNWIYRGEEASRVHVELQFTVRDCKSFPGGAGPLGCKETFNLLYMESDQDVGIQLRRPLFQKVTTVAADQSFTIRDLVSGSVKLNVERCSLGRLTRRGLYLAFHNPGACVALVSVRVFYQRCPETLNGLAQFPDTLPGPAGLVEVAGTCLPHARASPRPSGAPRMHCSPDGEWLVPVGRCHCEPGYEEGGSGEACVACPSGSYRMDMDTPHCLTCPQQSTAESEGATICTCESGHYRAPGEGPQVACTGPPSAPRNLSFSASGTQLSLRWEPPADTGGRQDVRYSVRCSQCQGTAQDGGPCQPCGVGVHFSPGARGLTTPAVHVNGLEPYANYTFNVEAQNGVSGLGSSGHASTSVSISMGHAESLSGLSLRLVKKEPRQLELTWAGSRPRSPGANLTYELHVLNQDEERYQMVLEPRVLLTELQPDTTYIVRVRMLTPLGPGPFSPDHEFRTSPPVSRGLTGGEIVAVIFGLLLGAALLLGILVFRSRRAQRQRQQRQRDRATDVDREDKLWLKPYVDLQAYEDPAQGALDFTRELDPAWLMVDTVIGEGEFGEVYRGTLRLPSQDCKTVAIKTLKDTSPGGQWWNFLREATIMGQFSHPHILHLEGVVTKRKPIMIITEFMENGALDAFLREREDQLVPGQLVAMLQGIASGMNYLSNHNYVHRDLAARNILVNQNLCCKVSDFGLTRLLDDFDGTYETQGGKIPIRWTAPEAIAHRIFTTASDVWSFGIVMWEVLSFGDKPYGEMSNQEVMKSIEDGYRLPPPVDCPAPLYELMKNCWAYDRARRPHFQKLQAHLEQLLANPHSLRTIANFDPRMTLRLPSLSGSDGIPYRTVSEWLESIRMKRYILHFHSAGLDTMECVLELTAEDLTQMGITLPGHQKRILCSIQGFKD
The test system of another series is SiHa. Put plainly: Induction of cell cycle arrest in human SiHa cells assessed as accumulation in G2/M phase at 40 to 80 nM incubated for 36 hrs by propidium iodide staining based flow cytometry. It is filed as functional. A digest of the protocol:
as §1

Another series concerns MDA-MB-231. Description: Induction of cell cycle arrest in human MDA-MB-231 cells assessed as accumulation in G2/M phase at 40 nM incubated for 36 hrs by propidium iodide staining based flow cytometry. It is filed as functional. A digest of the protocol:
as §1

Protein kinase C eta type (Homo sapiens), sequence (P24723 whole entry, the tested form may be a part): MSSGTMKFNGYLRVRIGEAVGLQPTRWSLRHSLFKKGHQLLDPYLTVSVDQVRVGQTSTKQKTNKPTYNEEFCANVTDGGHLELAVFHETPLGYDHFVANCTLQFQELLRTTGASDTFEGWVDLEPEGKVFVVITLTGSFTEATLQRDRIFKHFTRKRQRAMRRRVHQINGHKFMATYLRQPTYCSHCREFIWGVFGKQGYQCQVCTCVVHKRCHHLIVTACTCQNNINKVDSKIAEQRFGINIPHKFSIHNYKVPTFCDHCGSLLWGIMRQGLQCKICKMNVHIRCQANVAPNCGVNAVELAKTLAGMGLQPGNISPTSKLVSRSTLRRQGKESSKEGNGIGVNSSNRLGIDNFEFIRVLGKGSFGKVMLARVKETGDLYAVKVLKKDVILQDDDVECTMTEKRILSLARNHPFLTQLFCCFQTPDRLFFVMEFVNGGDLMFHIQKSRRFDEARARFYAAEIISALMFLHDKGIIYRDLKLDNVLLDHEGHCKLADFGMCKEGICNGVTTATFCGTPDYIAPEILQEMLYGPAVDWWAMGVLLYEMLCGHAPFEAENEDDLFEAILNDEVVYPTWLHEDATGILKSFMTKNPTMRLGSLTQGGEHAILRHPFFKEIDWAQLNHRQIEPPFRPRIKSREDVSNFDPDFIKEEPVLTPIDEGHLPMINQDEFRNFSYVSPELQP
G protein-coupled receptor kinase 5 (Homo sapiens), sequence (P34947 whole entry, looked up): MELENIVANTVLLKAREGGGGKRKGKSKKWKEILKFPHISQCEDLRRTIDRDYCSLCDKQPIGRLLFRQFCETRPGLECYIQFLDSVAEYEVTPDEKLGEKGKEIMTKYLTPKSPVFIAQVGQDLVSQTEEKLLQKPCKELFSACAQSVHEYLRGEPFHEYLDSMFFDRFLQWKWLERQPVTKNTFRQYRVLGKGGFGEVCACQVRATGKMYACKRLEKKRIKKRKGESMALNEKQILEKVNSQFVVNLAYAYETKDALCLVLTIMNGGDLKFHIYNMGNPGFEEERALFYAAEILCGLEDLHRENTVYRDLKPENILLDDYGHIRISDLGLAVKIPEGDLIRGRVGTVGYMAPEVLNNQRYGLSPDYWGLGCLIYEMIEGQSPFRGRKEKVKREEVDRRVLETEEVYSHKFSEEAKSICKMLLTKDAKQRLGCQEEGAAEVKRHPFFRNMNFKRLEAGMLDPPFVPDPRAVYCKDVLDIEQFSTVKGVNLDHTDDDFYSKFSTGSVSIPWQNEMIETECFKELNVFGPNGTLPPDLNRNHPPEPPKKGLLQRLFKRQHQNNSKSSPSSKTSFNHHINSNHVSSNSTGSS
Testis-specific serine/threonine-protein kinase 3 (Homo sapiens), sequence (Q96PN8 whole entry): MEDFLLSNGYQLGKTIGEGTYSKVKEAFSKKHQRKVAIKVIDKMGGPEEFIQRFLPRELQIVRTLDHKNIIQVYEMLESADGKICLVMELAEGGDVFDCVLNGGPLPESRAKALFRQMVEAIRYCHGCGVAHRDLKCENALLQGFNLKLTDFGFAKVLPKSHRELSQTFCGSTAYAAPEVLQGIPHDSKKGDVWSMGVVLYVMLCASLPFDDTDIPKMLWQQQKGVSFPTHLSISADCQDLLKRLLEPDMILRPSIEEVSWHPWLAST

Turning to `Cc1ccc(NC(=O)C2(C(=O)Nc3ccc(Nc4ncc(F)c(-c5cc(F)c6nc(C)n(C(C)C)c6c5)n4)cc3)CC2)cc1`, the inhibition (in general, the relative decrease from the control value, in per cent) in [1] worked out at 17%; in series [2], 19%; in [3], 5%; in series [4], 14%; in series [5], 1%; in series [6], 43%. Besides, the inhibition in series [7] was found to be 31%; in series [8] it was 10%; in series [9], 0%; in series [10], 57%; in series [11] it was 10%; in series [12] it was 14%. In addition, the inhibition in series [13] was 0%; in series [14], 55%; in series [16], 0%; in series [17], 48%; in series [18], 73%. The result with T47D and in the series with SiHa was Active. The total exposure AUC(0-inf) (in general, the area under the concentration-time curve extrapolated to infinity) in series [15] stood at 11000 ng·h/mL.

Take `COc1cc2nccc(Oc3ccc(NC(=O)C4(C(=O)Nc5ccc(F)cc5)CC4)cc3)c2cc1OC` [CABOZANTINIB]: the outcome in the series on MDA-MB-231 was Active.
